Source: ChEMBL document CHEMBL4811272, “A new sulfated triterpene glycoside from the sea cucumber Colochirus quadrangularis, and evaluation of its antifungal, antitumor and immunomodulatory activities” (Bioorg Med Chem, 2021)
In brackets after ≈: the same amount, converted by molar mass.

Assays:
A549 = test: Cytotoxicity against human A549 cells assessed as reduction in cell viability by sulforhodamine B assay; type: functional, cell-based
Method in brief: (§1)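 Cells were kept in RPMI-1640 with 10% FBS, 2 mM L-glutamine, 50 μM β-mercaptoethanol and penicillin/streptomycin, at 37 °C in 5% CO2. SRB assay used 100, 10, 1, 0.1 and 0.01 μM, each in triplicate. Percent inhibition was calculated against solvent control OD. IC50 came from Logit curve fitting and is the mean of three independent experiments.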

Candida albicans = test: Antifungal activity against Candida albicans ATCC 76615 by microplate reader assay; type: functional; details: ATTCC76615
Method in brief: (§2)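 Broth microdilution read by optical density at 630 nm. MIC80 is the first well with about 80% less growth than the drug-free well. Each concentration was run in three replicate wells, and values are means of three independent experiments.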

Cryptococcus neoformans = test: Antifungal activity against Cryptococcus neoformans ATCC 32609 by microplate reader assay; type: functional; details: ATTCC32609; method in brief: as §2
Candida tropicalis = test: Antifungal activity against clinical strain Candida tropicalis by microplate reader assay; type: functional; method in brief: as §2
Candida parapsilosis = test: Antifungal activity against clinical strain Candida parapsilosis by microplate reader assay; type: functional; details: Lodderomyces parapsilosis; method in brief: as §2
MKN-28 = test: Cytotoxicity against human MKN-28 cells assessed as reduction in cell viability by sulforhodamine B assay; type: functional, cell-based; method in brief: as §1
MCF7 = test: Cytotoxicity against human MCF7 cells assessed as reduction in cell viability by sulforhodamine B assay; type: functional, cell-based; method in brief: as §1
HCT-116 = test: Cytotoxicity against human HCT-116 cells assessed as reduction in cell viability by sulforhodamine B assay; type: functional, cell-based; method in brief: as §1
Bel-7402 [1] = test: Cytotoxicity against human Bel-7402 cells assessed as reduction in cell viability by sulforhodamine B assay; type: functional, cell-based; method in brief: as §1
[2] = Cytotoxicity against human HO-8910 cells assessed as reduction in cell viability by sulforhodamine B assay; type: functional, cell-based; method in brief: as §1
HL-60 = test: Cytotoxicity against human HL-60 cells assessed as reduction in cell viability by sulforhodamine B assay; type: functional, cell-based; method in brief: as §1
SPC-A4 = test: Cytotoxicity against human SPC-A4 cells assessed as reduction in cell viability by sulforhodamine B assay; type: functional, cell-based; method in brief: as §1
Pyricularia oryzae = test: Antifungal activity against Pyricularia oryzae P-2B by measuring minimum morphological deformation concentration; type: functional; details: read-out: MEC
CCRF S-180 = test: Antitumor activity against mouse S-180 cells implanted in KM mouse assessed as tumor growth inhibition at 25 mg/kg, IG administered everyday for 7 days relative to control; type: functional; details: CCRF S-180, po, 168 h, time 7 day, read-out: TGI
Method in brief: (§3)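 S-180 or H22 cells, about 2.5 × 10⁶ per mouse, injected s.c. in the right axilla of wild-type KM mice. Randomized after 24 h and dosed intragastrically for 7 days; sacrificed 24 h after the last dose. TGI = (W_C − W_T)/W_C × 100% from average tumor weight. n = 8; one-way ANOVA vs vehicle.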

H22 = test: Antitumor activity against mouse H22 cells implanted in KM mouse assessed as tumor growth inhibition at 25 mg/kg, IG administered everyday for 7 days relative to control; type: functional; details: H22, po, 168 h, time 7 day, read-out: TGI; method in brief: as §3
Bel-7402 [3] = test: Antitumor activity against human Bel-7402 cells implanted in BALB/c-nu mouse assessed as tumor growth inhibition at 100 mg/kg, IG administered everyday for 7 days relative to control; type: functional; details: Bel-7402, po, 168 h, time 7 day, read-out: TGI

Structure (SMILES)	IC50 (A549) [nM]	MIC80 (Candida albicans) [µg/mL]	MIC80 (Cryptococcus neoformans) [µg/mL]	MIC80 (Candida tropicalis) [µg/mL]	MIC80 (Candida parapsilosis) [µg/mL]	IC50 (MKN-28) [nM]	IC50 (MCF7) [nM]	IC50 (HCT-116) [nM]	IC50 (Bel-7402 [1]) [nM]	IC50 [2] [nM]	IC50 (HL-60) [nM]	IC50 (SPC-A4) [nM]	minimal effective concentration (Pyricularia oryzae) [µg/mL]	inhibition in vivo at 25 mg/kg (CCRF S-180) [%]	inhibition in vivo at 25 mg/kg (H22) [%]	inhibition in vivo at 100 mg/kg (Bel-7402 [3]) [%]
C=C(C)CCC[C@]1(C)OC(=O)[C@]23CC[C@@H]4C(=CCC5C(C)(C)[C@@H](O[C@@H]6OC[C@@H](OS(=O)(=O)O)[C@H](O)[C@H]6O[C@@H]6O[C@H](C)[C@@H](O[C@@H]7OC[C@@H](O)[C@H](O[C@@H]8O[C@H](CO)[C@@H](O)[C@H](OC)[C@H]8O)[C@H]7OS(=O)(=O)O)[C@H](O)[C@H]6O)CC[C@@]54C)[C@]2(C)C[C@H](OC(C)=O)[C@@H]31.[Na+].[Na+].[Na+] (some centres not stated)	750	4	16	8	4	2030	1790	930	1300	1900	650	1300	–	–	–	–
O=c1[nH]cc(F)c(=O)[nH]1 [FLUOROURACIL]	–	–	–	–	–	–	–	–	–	–	–	–	≤ 5	39.4	39.4	–
C=C(C)CCC[C@]1(C)OC(=O)[C@]23CC[C@@H]4C(=CCC5C(C)(C)[C@@H](O[C@@H]6OC[C@@H](OS(=O)(=O)[O-])[C@H](O)[C@H]6O[C@@H]6O[C@H](C)[C@@H](O[C@@H]7OC[C@@H](O)[C@H](O[C@@H]8O[C@H](CO)[C@@H](O)[C@H](OC)[C@H]8O)[C@H]7O)[C@H](O)[C@H]6O)CC[C@@]54C)[C@]2(C)CC(=O)[C@@H]31.[Na+] (some centres not stated)	1300	25	25	25	25	1820	1560	1090	1300	1900	1950	1500	–	–	–	–
CCC(C)n1ncn(-c2ccc(N3CCN(c4ccc(OCC5COC(Cn6cncn6)(c6ccc(Cl)cc6Cl)O5)cc4)CC3)cc2)c1=O (configuration not stated) [ITRACONAZOLE]	–	< 0.125	2 (≈ 2.83 µM)	1 (≈ 1.42 µM)	< 0.125	–	–	–	–	–	–	–	–	–	–	–
CN(C/C=C/C#CC(C)(C)C)Cc1cccc2ccccc12 [TERBINAFINE]	–	32 (≈ 110 µM)	< 0.125	< 0.125	< 0.125	–	–	–	–	–	–	–	–	–	–	–
O=c1[nH]c(=O)n(C2CCCO2)cc1F (configuration not stated) [TEGAFUR]	–	–	–	–	–	–	–	–	–	–	–	–	–	–	–	81.8
CO[C@@H]1[C@@H](O)[C@H](O[C@@H]2[C@@H](O)[C@H](O[C@H]3[C@H](O)[C@@H](O)[C@H](O[C@H]4[C@H](O[C@H]5CC[C@@]6(C)C(CC=C7[C@H]6CC[C@]68C(=O)O[C@@](C)(CCC=C(C)C)[C@H]6[C@@H](OC(C)=O)C[C@@]78C)C5(C)C)OC[C@@H](OS(=O)(=O)[O-])[C@@H]4O)O[C@@H]3C)OC[C@H]2O)O[C@H](CO)[C@H]1O.[Na+] (some centres not stated)	1700	20	25	30	32	2810	2300	1610	2400	2320	1650	3670	–	–	–	–
OC(Cn1cncn1)(Cn1cncn1)c1ccc(F)cc1F [FLUCONAZOLE]	–	0.25 (≈ 0.816 µM)	2 (≈ 6.53 µM)	1 (≈ 3.27 µM)	0.5 (≈ 1.63 µM)	–	–	–	–	–	–	–	–	–	–	–
